# Reference: ChEMBL document CHEMBL1157476, “A novel class of cycloalkano[b]pyridines as potent and orally active opioid receptor-like 1 antagonists with minimal binding affinity to the hERG K+ channel” (J Med Chem, 2008)
# Calls of active or inactive are those of the source. No cut-off for these calls is given here.
# Key:
# Mus musculus [1] = assay: Inhibition of ORL1 agonist-induced hypolocomotion in mouse at 3 mg/kg, sc; assay type: functional, organism-based; parameters: dose 3 mg/kg
# in vivo [2] = conditions: dog, plasma, iv, 2 mg/kg
# [3] = Metabolic stability in cryopreserved human hepatocyte after 30 mins; assay type: ADME, cell-based; conditions: cryopreserved human hepatocytes, read-out: Stability
# Method in brief: (§1)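 Compound incubated 30 min with rat hepatocytes or cryopreserved human hepatocytes; percent parent remaining reported; rat as mean of duplicates, human as mean of three experiments.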
# Plasma = conditions: dog, in vivo, iv, 1 mg/kg, 20 min
# [4] = Metabolic stability in rat hepatocyte after 30 mins; assay type: ADME, cell-based; conditions: rat hepatocytes, read-out: Stability; method in brief: as §1
# in vivo [5] = conditions: dog, plasma, iv, 7 mg/kg
# Canis familiaris [6] = assay: Cardiovascular activity in anesthetized dog assessed as corrected QT interval at 7 mg/kg, iv dosed for 10 mins measured after 20 mins relative to baseline; assay type: functional, Canis lupus familiaris
# Method in brief: (§2)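 Isoflurane-anesthetized dogs (n = 1 or 3) given cumulative iv doses as saline solutions, each infused over 10 min; 2 and 7 mg/kg doses given 20 min after the prior administration. QTc measured at 0, 10 and 20 min after dosing, expressed as percent change from baseline for each dog. Peak plasma levels taken after each dose.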
# Canis familiaris [7] = assay: Cardiovascular activity in anesthetized dog assessed as corrected QT interval at 2 mg/kg, iv dosed for 10 mins measured after 20 mins relative to baseline; assay type: functional, Canis lupus familiaris; method in brief: as §2
# in vivo [8] = conditions: dog, plasma, iv, 1 mg/kg
# [9] = Bioavailability in Sprague-Dawley rat at 10 mg/kg, iv; assay type: ADME, organism-based; conditions: in vivo, po, in the assay text read “po” for “iv”
# Method in brief: (§3)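 Fasted Sprague-Dawley rats (n = 3) dosed orally as a solution in water (10 or 3 mg/kg), with matching intravenous arms at 3 or 0.65 mg/kg; F from oral versus IV exposure.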
# physchem [10] = conditions: buffer, pH 7.4
# Canis familiaris [11] = assay: Cardiovascular activity in anesthetized dog assessed as corrected QT interval at 1 mg/kg, iv dosed for 10 mins measured after 20 mins relative to baseline; assay type: functional, Canis lupus familiaris; method in brief: as §2
# [12] = Half life in Sprague-Dawley rat at 3 mg/kg, iv; assay type: ADME, organism-based; parameters: dose 3 mg/kg, route intravenous; conditions: in vivo
# Method in brief: (§4)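 Fasted Sprague-Dawley rats (n = 3) given an intravenous solution in water at 3 or 0.65 mg/kg; plasma pharmacokinetic parameters from the IV arm.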
# [13] = Volume of distribution at steady state in Sprague-Dawley rat at 3 mg/kg, iv; assay type: ADME, organism-based; parameters: dose 3 mg/kg, route intravenous; conditions: in vivo, read-out: Vdss; method in brief: as §4
# [14] = AUC (0 to infinity) in Sprague-Dawley rat at 3 mg/kg, iv; assay type: ADME, organism-based; parameters: time infinity, dose 3 mg/kg, route intravenous; conditions: plasma
# Method in brief: (§5)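 Fasted Sprague-Dawley rats (n = 3) received a single intravenous dose. Plasma exposure was expressed as AUC from zero to infinity, in µM·h. The same study also yielded clearance, half-life and steady-state volume of distribution, with oral dosing run in parallel.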
# physchem [15] = assay: physchem
# [16] = Plasma clearance in Sprague-Dawley rat at 3 mg/kg, iv; assay type: ADME, organism-based; parameters: dose 3 mg/kg, route intravenous; method in brief: as §4
# Nociceptin receptor [17] = molecular target: T1, Nociceptin receptor (Homo sapiens, UniProt P41146); assay: Displacement of [125I][Tyr14]nociceptin from human ORL1 expressed in CHO cells; assay type: cell-based
# Nociceptin receptor [18] = molecular target: T1, Nociceptin receptor; assay: Antagonist activity at human ORL1 expressed in CHO cells assessed as effect on nociceptin-induced GTPgammaS binding; assay type: functional, cell-based
# [19] = molecular target: Voltage-gated inwardly rectifying potassium channel KCNH2 (Homo sapiens, UniProt Q12809)
# [20] = Plasma clearance in Beagle dog at 1 mg/kg, iv; assay type: ADME, organism-based, Canis lupus familiaris; parameters: dose 1 mg/kg, route intravenous
# Method in brief: (§6)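 Fasted Beagle dogs (n = 3) given 1 mg/kg intravenously; plasma pharmacokinetic parameters derived from the IV arm.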
# [21] = Plasma clearance in Sprague-Dawley rat at 0.65 mg/kg, iv; assay type: ADME, organism-based; parameters: dose 0.65 mg/kg, route intravenous; method in brief: as §4
# Mu-type opioid receptor = Mu-type opioid receptor (Homo sapiens, UniProt P35372); assay: Displacement of [3H]diprenorphin from human cloned mu opioid receptor expressed in CHO cells; assay type: cell-based
# Method in brief: (§7)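 Radioligand displacement from CHO cells stably expressing cloned human receptors: [3H]diprenorphin for mu, [3H]U-69593 for kappa, [3H][D-Ala2,D-Leu5]enkephalin for delta; IC50; three independent determinations, each in duplicate.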
# [22] = Bioavailability in Sprague-Dawley rat at 3 mg/kg, iv; assay type: ADME, organism-based; conditions: in vivo, po, in the assay text read “po” for “iv”; method in brief: as §3
# [23] = Half life in Beagle dog at 1 mg/kg, iv; assay type: ADME, organism-based, Canis lupus familiaris; parameters: dose 1 mg/kg, route intravenous; conditions: in vivo; method in brief: as §6
# [24] = Bioavailability in Beagle dog at 3 mg/kg, po; conditions: in vivo
# [25] = Volume of distribution at steady state in Sprague-Dawley rat at 0.65 mg/kg, iv; assay type: ADME, organism-based; parameters: dose 0.65 mg/kg, route intravenous; conditions: in vivo, read-out: Vdss; method in brief: as §4
# Brain = assay: Drug level in rat brain at 10 mg/kg, po after 1 hrs; assay type: ADME, organism-based; parameters: dose 10 mg/kg, route oral; conditions: in vivo
# Method in brief: (§8)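 Oral dose 10 mg/kg; plasma and brain collected 1 h after administration and drug concentrations measured, n = 3 per group.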
# [26] = molecular target: Delta-type opioid receptor (Homo sapiens, UniProt P41143); assay: Displacement of [3H][D-Ala2,D-Leu5]enkephalin from human cloned delta opioid receptor expressed in CHO cells; assay type: cell-based; method in brief: as §7
# [27] = AUC (0 to infinity) in Beagle dog at 1 mg/kg, iv; assay type: ADME, organism-based, Canis lupus familiaris; parameters: time infinity, dose 1 mg/kg, route intravenous; conditions: plasma; method in brief: as §6
# Rattus norvegicus = assay: AUC (0 to infinity) in Sprague-Dawley rat at 0.65 mg/kg, iv; assay type: ADME, organism-based, Plasma; parameters: time infinity, dose 0.65 mg/kg, route intravenous; conditions: in vivo; method in brief: as §5
# [28] = Plasma concentration in rat at 10 mg/kg, po after 1 hrs; assay type: ADME, organism-based; parameters: dose 10 mg/kg, route oral; method in brief: as §8
# [29] = Half life in Sprague-Dawley rat at 0.65 mg/kg, iv; assay type: ADME, organism-based; parameters: dose 0.65 mg/kg, route intravenous; conditions: in vivo; method in brief: as §4
# Mus musculus [30] = assay: Reversal of ORL agonist-induced locomotor activity in CD1 mouse at 10 mg/kg, po after 60 mins; assay type: functional
# Method in brief: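 Mice (n = 6) dosed orally at 10 mg/kg, then given an ORL1 agonist. Locomotor activity counted over 60 min against vehicle control and agonist-only groups. Result expressed as % reversal of the agonist-induced reduction in locomotion.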
# [31] = molecular target: Kappa-type opioid receptor (Homo sapiens, UniProt P41145); assay: Displacement of [3H]U69593 from human cloned kappa opioid receptor expressed in CHO cells; assay type: cell-based; method in brief: as §7
# [32] = Volume of distribution at steady state in Beagle dog at 1 mg/kg, iv; assay type: ADME, organism-based, Canis lupus familiaris; parameters: dose 1 mg/kg, route intravenous; conditions: in vivo, read-out: Vdss; method in brief: as §6
# T1 sequence (P41146 whole entry): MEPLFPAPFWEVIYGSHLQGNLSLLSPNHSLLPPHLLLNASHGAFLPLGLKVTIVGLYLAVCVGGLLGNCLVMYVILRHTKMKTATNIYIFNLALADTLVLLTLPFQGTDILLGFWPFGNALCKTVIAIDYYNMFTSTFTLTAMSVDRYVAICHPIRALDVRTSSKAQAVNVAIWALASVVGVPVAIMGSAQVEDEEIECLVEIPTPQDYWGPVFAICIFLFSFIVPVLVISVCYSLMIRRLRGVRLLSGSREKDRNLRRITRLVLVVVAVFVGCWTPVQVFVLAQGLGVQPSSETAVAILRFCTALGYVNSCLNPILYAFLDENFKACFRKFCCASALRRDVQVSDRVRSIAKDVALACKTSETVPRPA
# Voltage-gated inwardly rectifying potassium channel KCNH2, sequence (Q12809 whole entry): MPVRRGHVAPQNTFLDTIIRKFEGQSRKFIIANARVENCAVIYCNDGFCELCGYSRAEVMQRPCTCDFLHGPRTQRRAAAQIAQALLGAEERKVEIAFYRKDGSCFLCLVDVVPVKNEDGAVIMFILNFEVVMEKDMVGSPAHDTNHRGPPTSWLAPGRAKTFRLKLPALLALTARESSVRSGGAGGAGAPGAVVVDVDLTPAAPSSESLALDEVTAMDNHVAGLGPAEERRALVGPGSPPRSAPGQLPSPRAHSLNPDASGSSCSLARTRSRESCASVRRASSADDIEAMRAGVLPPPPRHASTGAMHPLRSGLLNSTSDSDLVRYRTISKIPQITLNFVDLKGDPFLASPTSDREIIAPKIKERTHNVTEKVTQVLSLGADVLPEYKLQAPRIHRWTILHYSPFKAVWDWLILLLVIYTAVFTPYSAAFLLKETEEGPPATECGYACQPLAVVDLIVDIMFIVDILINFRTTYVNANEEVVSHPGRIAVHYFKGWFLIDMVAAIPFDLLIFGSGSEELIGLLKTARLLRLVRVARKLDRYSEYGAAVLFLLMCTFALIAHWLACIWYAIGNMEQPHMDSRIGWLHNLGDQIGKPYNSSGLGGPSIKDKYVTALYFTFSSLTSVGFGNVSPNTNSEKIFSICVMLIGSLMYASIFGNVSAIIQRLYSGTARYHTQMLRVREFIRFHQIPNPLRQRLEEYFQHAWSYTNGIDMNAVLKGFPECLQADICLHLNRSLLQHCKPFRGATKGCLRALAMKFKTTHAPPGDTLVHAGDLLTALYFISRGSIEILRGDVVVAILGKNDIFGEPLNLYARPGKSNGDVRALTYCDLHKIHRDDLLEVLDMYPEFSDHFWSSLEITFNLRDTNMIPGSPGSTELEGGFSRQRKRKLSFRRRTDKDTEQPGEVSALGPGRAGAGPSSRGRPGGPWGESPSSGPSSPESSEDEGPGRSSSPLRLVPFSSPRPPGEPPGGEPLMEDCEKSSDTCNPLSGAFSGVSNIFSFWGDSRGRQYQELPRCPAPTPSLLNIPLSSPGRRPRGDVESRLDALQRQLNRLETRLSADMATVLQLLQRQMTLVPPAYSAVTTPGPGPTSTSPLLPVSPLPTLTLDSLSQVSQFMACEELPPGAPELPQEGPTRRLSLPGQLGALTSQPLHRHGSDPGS
# Kappa-type opioid receptor, sequence (P41145 whole entry): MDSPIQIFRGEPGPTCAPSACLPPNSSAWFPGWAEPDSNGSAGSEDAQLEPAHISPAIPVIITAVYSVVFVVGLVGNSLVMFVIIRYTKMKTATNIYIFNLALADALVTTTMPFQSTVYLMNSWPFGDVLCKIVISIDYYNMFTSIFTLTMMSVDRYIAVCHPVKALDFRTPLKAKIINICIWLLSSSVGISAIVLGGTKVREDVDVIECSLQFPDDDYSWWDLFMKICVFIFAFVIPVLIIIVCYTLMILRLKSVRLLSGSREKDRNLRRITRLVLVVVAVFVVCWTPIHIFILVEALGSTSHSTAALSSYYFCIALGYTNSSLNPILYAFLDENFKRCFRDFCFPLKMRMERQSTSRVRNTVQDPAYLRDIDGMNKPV
# Mu-type opioid receptor, sequence (P35372 whole entry): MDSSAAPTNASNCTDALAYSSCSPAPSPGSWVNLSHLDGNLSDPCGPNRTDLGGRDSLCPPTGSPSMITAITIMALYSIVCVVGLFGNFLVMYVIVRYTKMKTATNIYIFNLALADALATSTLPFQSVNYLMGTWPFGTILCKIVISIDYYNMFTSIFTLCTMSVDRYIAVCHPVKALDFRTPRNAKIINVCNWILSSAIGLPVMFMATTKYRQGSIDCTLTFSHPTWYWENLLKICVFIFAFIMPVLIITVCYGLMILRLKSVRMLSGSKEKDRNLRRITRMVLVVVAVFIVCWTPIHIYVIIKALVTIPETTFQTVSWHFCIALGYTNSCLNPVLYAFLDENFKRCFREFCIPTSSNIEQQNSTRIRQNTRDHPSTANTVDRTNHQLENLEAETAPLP
# Delta-type opioid receptor, sequence (P41143 whole entry): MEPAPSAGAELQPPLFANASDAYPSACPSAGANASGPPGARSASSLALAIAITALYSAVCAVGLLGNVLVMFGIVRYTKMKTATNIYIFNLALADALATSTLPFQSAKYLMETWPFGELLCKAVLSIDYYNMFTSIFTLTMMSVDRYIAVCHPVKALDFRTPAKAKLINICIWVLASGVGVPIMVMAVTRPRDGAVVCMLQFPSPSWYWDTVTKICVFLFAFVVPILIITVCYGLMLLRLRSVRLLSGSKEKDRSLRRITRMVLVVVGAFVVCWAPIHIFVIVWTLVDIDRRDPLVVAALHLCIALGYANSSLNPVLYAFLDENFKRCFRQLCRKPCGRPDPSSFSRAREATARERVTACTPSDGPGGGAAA
smiles,measurement,setting,value
Cc1ccccc1C1CCN(C[C@@H]2CCc3c(C)cccc3[C@@H](O)C2)CC1 (relative stereo),Activity,Mus musculus [1],inactive
Cc1ccccc1[C@@H]1CCN(C[C@@H]2CCc3cccnc3[C@@H](O)C2)C[C@H]1O,concentration at 20 min,in vivo [2],4.9 µM
same,remaining at 0.5 h,[3],62%
same,PPB,Plasma,62%
same,remaining at 0.5 h,[4],6%
same,concentration at 20 min,in vivo [5],17.9 µM
same,Activity,Canis familiaris [6],2%
same,Activity,Canis familiaris [7],0.2%
same,concentration at 20 min,in vivo [8],2.26 µM
same,bioavailability,[9],11%
same,logD,physchem [10],2.2
same,Activity,Canis familiaris [11],0.2%
same,half-life,[12],0.9 h
same,Vd,[13],6.3 L/kg
same,AUC(0-inf),[14],1.6 µM·h
same,pKa,physchem [15],7.8
same,clearance,[16],91 mL/min/kg
O[C@H]1C[C@H](CN2CCC(c3c(Cl)cccc3Cl)CC2)CCc2cccnc21,Ki,Nociceptin receptor [17],0.47 nM
same,IC50,Nociceptin receptor [18],1.6 nM
same,logD,physchem [10],> 4
same,IC50,[19],940 nM
Cc1ccccc1C1CCN(C[C@@H]2CCc3cccnc3C3(C2)OCCO3)CC1,Ki,Nociceptin receptor [17],25 nM
same,logD,physchem [10],3.1
Cc1ccccc1C1CCN(C[C@@H]2CCc3cccnc3C(=O)C2)CC1,Ki,Nociceptin receptor [17],49 nM
same,logD,physchem [10],1.3
Cc1ccccc1[C@H]1CCN(C[C@@H]2Cc3cccnc3[C@@H](O)C2)C[C@@H]1O,Ki,Nociceptin receptor [17],51 nM
same,IC50,[19],> 50000 nM
Cc1cc(F)ccc1[C@H]1CCN(C[C@@H]2Cc3cccnc3[C@@H](O)C2)C[C@@H]1O,Ki,Nociceptin receptor [17],21 nM
same,logD,physchem [10],1.9
O[C@H]1C[C@H](CN2CCC(c3ccccc3)CC2)CCc2cccnc21,Ki,Nociceptin receptor [17],30 nM
same,IC50,[19],11000 nM
Cc1ccccc1C1CCN(C[C@@H]2CCc3cccnc3C(C)(O)C2)CC1 (stereo in doubt; form 1),Ki,Nociceptin receptor [17],24 nM
Cc1ccccc1[C@@H]1CCN(C[C@@H]2CCc3cccnc3[C@@H](O)C2)C[C@H]1C,Ki,Nociceptin receptor [17],3.5 nM
same,IC50,Nociceptin receptor [18],5.7 nM
same,logD,physchem [10],3
O[C@H]1C[C@H](CN2CC[C@H](c3ccc(F)cc3Cl)[C@@H](O)C2)Cc2cccnc21,clearance,[20],19 mL/min/kg
same,concentration at 20 min,in vivo [2],8.3 µM
same,clearance,[21],47 mL/min/kg
same,IC50,Mu-type opioid receptor,> 10000 nM
same,bioavailability,[22],13%
same,remaining at 0.5 h,[3],93%
same,half-life,[23],13.5 h
same,PPB,Plasma,57%
same,remaining at 0.5 h,[4],30%
same,concentration at 20 min,in vivo [5],29.8 µM
same,bioavailability,[24],39%
same,Activity,Canis familiaris [6],2%
same,Vd,[25],3.9 L/kg
same,Activity,Canis familiaris [7],0.9%
same,concentration at 20 min,in vivo [8],3.48 µM
same,Drug uptake,Brain,0.172 nmol/g
same,logD,physchem [10],2.3
same,IC50,[26],> 10000 nM
same,AUC(0-inf),[27],2 µM·h
same,Activity,Canis familiaris [11],1.1%
same,AUC,Rattus norvegicus,0.59 µM·h
same,concentration at 1 h,[28],0.03 µM
same,half-life,[29],1.2 h
same,Activity,Mus musculus [30],89%
same,IC50,[31],> 10000 nM
same,pKa,physchem [15],7.4
same,Vd,[32],10.6 L/kg
Cc1ccccc1[C@@H]1CCN(C[C@@H]2CCc3cccnc3[C@@H](O)C2)C[C@H]1CO,Activity,Canis familiaris [6],11.3%
same,Activity,Canis familiaris [7],0.1%
same,Activity,Canis familiaris [11],-0.1%
Cc1ccccc1C1CCN(C[C@@H]2CCc3cccnc3C(C)(O)C2)CC1 (stereo in doubt; form 2),Ki,Nociceptin receptor [17],17 nM
same,logD,physchem [10],2.9
Cc1ccccc1C1CCN(C[C@@H]2Cc3cccnc3[C@@H](O)C2)CC1,Ki,Nociceptin receptor [17],11 nM
same,logD,physchem [10],2
same,IC50,[19],> 50000 nM
O[C@H]1C[C@H](CN2CCC(c3ccccc3Cl)CC2)CCc2cccnc21,Ki,Nociceptin receptor [17],1.1 nM
same,IC50,Nociceptin receptor [18],27 nM
same,IC50,[19],1500 nM
O[C@H]1C[C@H](CN2CC[C@H](c3ccc(F)cc3Cl)[C@@H](O)C2)CCc2cccnc21,Ki,Nociceptin receptor [17],4.4 nM
same,IC50,Nociceptin receptor [18],5 nM
